Experimental data: publication PMC11246720 (Journal of the American Chemical Society, 2023)
Where a chain is given by its changes, count along the chain named.

Assays:
[1] = target: T1, MAGE-A4 (Homo sapiens, UniProt P43358); experiment: TR-FRET between AF647-MTP-1 and MAGE-A4; format: binding
T1 sequence (P43358 1-317): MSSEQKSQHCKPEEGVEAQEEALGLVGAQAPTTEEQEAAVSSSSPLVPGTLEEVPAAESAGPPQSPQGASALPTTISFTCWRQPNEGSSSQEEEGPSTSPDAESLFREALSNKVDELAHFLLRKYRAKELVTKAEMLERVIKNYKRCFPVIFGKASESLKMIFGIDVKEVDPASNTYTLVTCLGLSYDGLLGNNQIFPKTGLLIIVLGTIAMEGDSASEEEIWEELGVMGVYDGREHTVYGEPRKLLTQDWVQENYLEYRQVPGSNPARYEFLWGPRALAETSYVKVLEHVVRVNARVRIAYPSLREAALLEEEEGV
In short: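 Time-dependent TR-FRET measured displacement of AF647-labelled MTP-1 peptide tracer from MAGE-A4 (and from MAGE-A4 C80A) by covalent peptides. IC50 values were calculated from the resulting TR-FRET curves.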

[2] = target: T1, MAGE-A4; experiment: MALDI-MS covalent modification of MAGE-A4; format: binding
In short: (§1)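 MAGE-A4 wild type or its C80A mutant was incubated with each peptide, and the intact protein was analysed by MALDI-MS for covalent adducts. L-Ala and D-Ala variants of each peptide, in which the dehydroalanines are replaced, were run in parallel.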

[3] = target: T1, MAGE-A4; experiment: Mass dilution TR-FRET assay for kinetic parameters; format: binding
[4] = target: T2, MAGE-A4 C80A (Homo sapiens, UniProt P43358, C80A); experiment: TR-FRET between AF647-MTP-1 and MAGE-A4 C80A; format: binding; conditions: TR-FRET vs AF647-MTP-1
T2 sequence (P43358 1-317 C80A): T1 sequence (P43358 1-317) with C80A

[5] = target: T2, MAGE-A4 C80A; experiment: MALDI-MS covalent modification of MAGE-A4 C80A mutant; format: binding
In short: as §1

[6] = target: T3, RAD18-MAGE-A4 complex (Homo sapiens, UniProt P43358); experiment: Co-immunoprecipitation of the RAD18-MAGE-A4 complex in cell lysates; conditions: 10 μM peptides
T3 sequence (P43358 1-317): T1 sequence (P43358 1-317)
In short: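 Read-out is Western blotting of MAGE-A4 co-immunoprecipitated with RAD18 from cell lysates. Peptides were tested at 10 μM, alongside a peptide included as a negative control.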

IC50 ([1]; after 1 hour): 9 nM
covalent modification of MAGE-A4 [2]: modify MAGE-A4
Ki [3]: 7.3 ± 1.1 nM
inactivation efficiency (kinact/KI) [3]: 8.17e+06 ± 867000 M⁻¹ s⁻¹
kinact [3]: 3.4 ± 0.3 min⁻¹
covalent modification of MAGE-A4 C80A mutant [5]: did not label
disruption of MAGE-A4 pulldown with RAD18 [6]: able to disrupt MAGE-A4 pulldown
Substance: MCP1
change in potency over time ([1]; time-dependent TR-FRET): small yet significant increases in potency over time
IC50 / activity in the presence of MAGE-A4 C80A [4]: fell in between those of their L- and D-Ala mutants
